SENP1 inh = inhibitors of human SENP1 SUMO protease catalytic domain; recombinant SENP1 catalytic domain, CyPet-SUMO1-YPet FRET cleavage; 360,000 tested, 0.21% active; inhibition, % at 10 µM; AID 624204; Q9P0U3;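 active = inhibition at least 30% at 10 µM, raw YFP signal under a set limit, fluorescence ratio 0.5 to 1.5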
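Material: hSENP1 catalytic domain, recombinant; medium: Tris pH 8 with BME, BSA, NP40 and catalase; compound: single concentration of 10 µM compound, 0.5% DMSO final; technique: FRET read of cyan and yellow fluorescence; timing: 50 min enzyme reaction, room temperature, light-protected; reagent: SFCypet-SUMO1-SFYpet substrate at 25 nM; control set: no-enzyme low, enzyme-DMSO high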
Cardio protect = protects H9c2 cardiomyocytes from peroxide injury | H2O2 injury protection, ATPLite, 2 h | protection from H2O2 cell death, % at 20 µM | 360,000 tested, 0.63% active | AID 588492;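 active = compounds giving at least 50% protection of heart cells from peroxide-induced death in the single-dose screen, raw or plate-pattern-corrected value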
Pemphigus Ab inh = blocks pemphigus antibody binding to human desmoglein-3. DSG3-coupled beads, scFv-anti-DSG3-GFP binding, flow cytometry; hits give low values. binding (percent of control), % at 10 µM. 310,000 tested, 0.48% active;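 active = binding more than 3 SD below its plate's average and above zero; inconclusive = below that plate limit but binding exactly zero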;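 also: hits lower antibody fragment binding to DSG3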
Myeloid diff 2 = promotes myeloid progenitor differentiation | 360,000 tested, 1% active | ER-HoxA9 myeloid progenitors, lysozyme-GFP differentiation, flow cytometry | calls only at 10 µM;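 active = normalized GFP-positive differentiation at or above the plate's own cutoff, the solvent-only control mean plus 3 SD; inconclusive = no clear call, values can overlap the other calls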;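 also: cells exposed to compound for four days before flow analysis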
Exocytosis inh = blocks lytic granule exocytosis. TALL-104 LAMP-1 surface exposure, flow cytometry; cells stimulated with thapsigargin and PMA. inhibition, % at 10 µM. 360,000 tested, 0.66% active. AID 651702;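 active = inhibition above about 55%, limit read from the data; inconclusive = no clear call, values can overlap the other calls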
HNF4A DNA FP = change in binding of human HNF4 alpha to DNA | HNF4a-FITC DNA binding, fluorescence polarization, 1 h | activity change, % at 10 µM | 360,000 tested, 0.3% active; in the data active = activity change above about 30%, passing the limit was not always enough
Target sequence (P41235 whole entry, looked up): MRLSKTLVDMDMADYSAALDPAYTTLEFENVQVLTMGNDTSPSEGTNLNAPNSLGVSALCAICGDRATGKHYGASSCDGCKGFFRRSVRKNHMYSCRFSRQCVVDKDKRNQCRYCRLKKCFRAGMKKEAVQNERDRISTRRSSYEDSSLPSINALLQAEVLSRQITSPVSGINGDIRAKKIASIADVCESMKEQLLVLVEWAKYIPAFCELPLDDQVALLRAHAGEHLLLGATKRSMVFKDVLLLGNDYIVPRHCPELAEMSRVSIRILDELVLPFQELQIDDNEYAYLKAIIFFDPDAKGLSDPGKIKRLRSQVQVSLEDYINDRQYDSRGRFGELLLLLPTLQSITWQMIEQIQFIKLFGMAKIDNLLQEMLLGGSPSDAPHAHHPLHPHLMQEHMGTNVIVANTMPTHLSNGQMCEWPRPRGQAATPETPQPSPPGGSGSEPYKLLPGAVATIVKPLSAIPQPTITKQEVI
Each line names hits and unclear results; the compound was inactive in the other large screens. In the library only some 3% were active in any assay of this set; here they are far more common.

Cc1ccc(C(=O)N(CC(=O)NC2CCCC2)c2ccccc2C)s1	none
CCC(c1nnc(SCC(=O)Nc2cc(C)on2)o1)N(C)C (centres undefined)	none
CN(C)CCCNC(=O)C[C@H]1C[C@H](C(=O)N2CCOCC2)[C@@]2(CCC3CCCC3)c3[nH]c4cc(CCC(=O)N(C)C)ccc4c3CCN2C1=O	none
O=C(N/N=C/c1cccnc1)c1cc(-c2ccccc2Cl)nc2ccccc12	none
Cn1c(C(=O)NCCCN2CCOCC2)cc2c(=O)n(C)c3ccccc3c21	Pemphigus Ab inh 83
O=C(Nc1nc(-c2ccccn2)cs1)c1ccc(F)c(S(=O)(=O)N2CCOCC2)c1	Cardio protect 65, Myeloid diff 2 inconclusive
CC1CN(S(=O)(=O)c2cc(C(=O)NC(C)c3cccnc3)ccc2Cl)CC(C)O1 (centres undefined)	none
Fc1ccc(CSc2ncnc3c2oc2ccccc23)cc1	Pemphigus Ab inh 69
O=C(CSc1nnc(-c2cccnc2)o1)c1cc2ccccc2oc1=O	Cardio protect 51 (no result: Pemphigus Ab inh)
O=C(Nc1cccc(C(F)(F)F)c1)c1csc(-c2ccncc2)n1	none
CCOC(=O)c1ccc(N2C(=O)C=CC2=O)cc1	Exocytosis inh 105
CN(CC(=O)Nc1cccc(Cl)c1)S(=O)(=O)c1ccc2c(c1)n(C)c(=O)c(=O)n2C	none
O=C(NCc1ccccc1F)Nc1nnc([C@H]2C[C@H](O)[C@@H](CO)O2)s1	none (no result: Pemphigus Ab inh)
COc1cccc(/C=N/NC(=O)CNC(=O)c2cccs2)c1O	Cardio protect 63
COc1ccc(Cl)cc1NC(=O)c1cccc(-n2cnnn2)c1	none
Cc1ccc(NS(=O)(=O)c2ccc(OCC(=O)NCc3ccccn3)cc2)cc1	none
CCCOc1ccc(C(F)(F)F)cc1NC(=O)C1CC(=O)N(Cc2ccco2)C1 (centres undefined)	none
O=C(Nc1cccc(-c2nc3ncccc3o2)c1)c1sc2ccccc2c1Cl	HNF4A DNA FP 43.1
Cc1c(N=Cc2cc(Br)cc(Br)c2O)cccc1C(=O)O	Cardio protect 62
COC(CNC(=O)c1ccc(CS(=O)(=O)c2ccc(Br)cc2)o1)OC	none
CC(=O)C1CCC2C3CC=C4N(C)C(=O)CCC4(C)C3CCC12C (centres undefined)	none (no result: Pemphigus Ab inh)
Cc1cccc(OCCCC(=O)Nc2ccc(S(=O)(=O)Nc3nccs3)cc2)c1C	none
COc1ccc(C(C(N)=O)c2ncc(C(F)(F)F)cc2Cl)cc1OC (centres undefined)	none
O=C(OCc1cccc(Cl)c1)c1cc(S(=O)(=O)N2CCCCC2)ccc1N1CCOCC1	Myeloid diff 2 active
COc1ccc(-c2ccnc3[nH]n(-c4ccccc4)c(=O)c23)cc1	Pemphigus Ab inh 87, Myeloid diff 2 active
CN(C(=O)c1sc2nc(N3CCOCC3)c3c(c2c1N)CCCC3)c1ccccc1	Cardio protect 61
O=C(COC(=O)CCc1nc2ccccc2c(=O)[nH]1)Nc1ccc2c(c1)OCO2	Cardio protect 52
Cc1ccc(/C=N/NC(=O)C(C)Oc2ccccc2[N+](=O)[O-])s1 (centres undefined)	none
COc1ccc(/C=N/NC(=O)c2nc(-c3ccccc3)n(-c3ccccc3)n2)c(O)c1	Cardio protect 61 (no result: Myeloid diff 2)
COCCCn1c(=O)/c(=C\c2ccccc2OC(F)F)s/c1=C(/C#N)C(N)=O	none
CCOC(=O)N1CCN(C(=O)CN(C2CCCCC2)S(=O)(=O)c2ccc(Cl)cc2)CC1	Myeloid diff 2 active
CCOc1ccc(N(CC(=O)NC2CCCCC2)C(=O)CCC(=O)Nc2ccccn2)cc1	none
Cc1ccccc1CN(C)CC(=O)Nc1c(C)cccc1C(C)C	none
COc1ccc(/C=C2\Oc3cc(OC(=O)N4CCOCC4)ccc3C2=O)c(OC)c1	HNF4A DNA FP 99.4
O=C1N=c2ccccc2=C1c1sc(Nc2ccc(O)cc2)nc1O	Pemphigus Ab inh -15
COc1c2ccoc2nc2c(OC)c(OCC(OC(C)=O)C(C)(C)O)ccc12 (centres undefined)	none
COc1ccc(-c2nn(-c3ccccc3)cc2/C=C/C(=O)N2CCN(c3ccccn3)CC2)cc1	Cardio protect 68.2
Cc1ccc(OCCn2cc(C#N)c3ccccc32)cc1	Exocytosis inh 68.0
Cc1cccc(C)c1-n1nnnc1C(C)(C)N1CCN(N=O)CC1	none
CCOC(=O)c1c(NC(=O)COC(=O)c2cnccn2)sc(C)c1C	none
CCOc1ccc2nc(NC(=O)CN3CCC(n4nnc5cc(F)ccc54)CC3)sc2c1	Cardio protect 70 (no result: Pemphigus Ab inh)
Cc1ccc(-c2n[nH]c(=O)c3ccccc23)cc1S(=O)(=O)N(C)CCO	none (no result: Pemphigus Ab inh)
CCOC(=O)C1CCN(CC(O)COc2ccc(C(C)(C)C)cc2)CC1 (centres undefined)	Myeloid diff 2 active
CCO[C@@H]1OC(C(=O)N2CCOCC2)=C[C@H](C2CCCCC2)[C@H]1CCCO	Myeloid diff 2 active
Cc1ccc(S(=O)(=O)N2CCN(C(=O)c3cc(=O)[nH]c4ccccc34)CC2)c(C)c1	Cardio protect 72
N#Cc1sc2nc(-c3cccs3)cc(-c3ccc(F)cc3)c2c1N	Myeloid diff 2 active
O=C(CSc1nnc(SCc2ccc(Cl)cc2)s1)N/N=C/c1c[nH]c2ccccc12	HNF4A DNA FP 112
O=C(CSc1nnc(-c2ccccc2O)o1)Oc1ccc(OCc2ccccc2)cc1	Myeloid diff 2 active (no result: Pemphigus Ab inh)
CCOc1cccc(-c2nn(-c3ccccc3)cc2/C=C(/C#N)C(=O)NCCCn2ccnc2)c1	Pemphigus Ab inh 97, Exocytosis inh 68
COc1cc(C(=O)Nc2ccc(NC(=O)c3cccc(Cl)c3)nc2)cc(OC)c1OC	Cardio protect 68.3
Cc1[nH]n(-c2ccccc2)c(=O)c1/C=N/O	none
CN(C)c1ccc(/C=C2\N=C(c3ccc(Cl)c([N+](=O)[O-])c3)NC2=O)cc1	SENP1 inh 65, Myeloid diff 2 active
Cc1ccc(N(C(=O)Nc2ccccc2)C2=NCC(C)S2)cc1 (centres undefined)	HNF4A DNA FP 33
NC(=S)N/N=C1\CCSc2ccc(Cl)cc21	Exocytosis inh 73
Cc1c(N=Cc2cc3c(cc2[N+](=O)[O-])OCO3)cccc1[N+](=O)[O-]	Cardio protect 72.5 (no result: Pemphigus Ab inh)
COC(=O)c1ccc(C2NCCc3cc(OC)c(OC)cc32)cc1 (centres undefined)	none
Cc1csc(=O)n1CC(=O)OCC(=O)Nc1cc(Cl)ccc1[N+](=O)[O-]	none
O=C(Nc1cccc(NC(=O)c2cccs2)c1)c1ccc([N+](=O)[O-])o1	Myeloid diff 2 inconclusive
Cc1ccc(-n2ncc3c2CC(C)(C)CC3NC(=O)CCc2ccc(=O)[nH]n2)cc1 (centres undefined)	none
CS(=O)(=O)c1sc2nc(-c3cccs3)cc(-c3ccccc3)c2c1N	Myeloid diff 2 active
COCCNc1ccc(-c2nn(C)c(=O)c3ccccc23)cc1[N+](=O)[O-]	none
CCOc1ccccc1NCc1cc(=O)oc2cc(C)c(O)cc12	Pemphigus Ab inh 86
CC(=O)CCc1ccc(Oc2nc(-c3cccnc3)nc3ccccc23)cc1	Cardio protect 55
